Experiment [1] relates to N9. Description: Antiinflammatory activity against mouse N9 cells assessed as inhibition of LPS/IFN-gamma-induced nitrite accumulation treated 1 hr before LPS challenge assessed after 24 hrs.
The nature of experiment [2]: Antiinflammatory activity against mouse […] cells assessed as inhibition of LPS-induced nitrite accumulation treated 1 hr before LPS challenge assessed after 24 hrs. The format is functional, cell-based. The gist of the method:
(§1)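 RAW 264.7 macrophages were plated at 2×10^5 cells/well in DMEM with 5% FCS and adhered overnight. They were pretreated 1 h at 37 °C with compound or 0.5% DMSO vehicle, then stimulated with E. coli 0111:B4 LPS 1 μg/mL for 24 h. Medium nitrite was read by Griess reaction (10 min at RT, A550) against an NaNO₂ standard. Mean ± s.e.m., n=3; IC50 from concentration–response.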

The nature of experiment [3]: Antiinflammatory activity against mouse […] cells assessed as inhibition of LPS-induced nitrite accumulation at 1 mM treated 1 hr before LPS challenge assessed after 24 hrs. The format is functional. The gist of the method: (§2)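 RAW 264.7 cells in DMEM with 5% FCS seeded at 2×10^5 cells/well and allowed to adhere overnight. Pretreated 1 h at 37 °C with compound or 0.5% DMSO (final), then stimulated with 1 μg mL⁻¹ E. coli 0111:B4 LPS for 24 h. Medium nitrite measured by Griess reaction (absorbance 550 nm) using an NaNO₂ standard curve. Mean ± s.e.m., n=3.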

Experiment [4] in a line: Antiinflammatory activity against mouse […] cells assessed as inhibition of LPS-induced nitrite accumulation at 0.1 mM treated 1 hr before LPS challenge assessed after 24 hrs. The class given is functional. The gist of the method:
as §2

Experiment [5] in a line: Antiinflammatory activity against mouse […] cells assessed as inhibition of LPS-induced nitrite accumulation at 0.3 mM treated 1 hr before LPS challenge assessed after 24 hrs. The class given is functional. The gist of the method: as §2
Experiment [6] has as its system N9. In words: Antiinflammatory activity against mouse N9 cells assessed as inhibition of LPS/IFN-gamma-induced nitrite accumulation at 30 uM treated 1 hr before LPS challenge assessed after 24 hrs.
Experiment [7] relates to N9. Description: Antiinflammatory activity against mouse N9 cells assessed as inhibition of LPS/IFN-gamma-induced nitrite accumulation at 10 uM treated 1 hr before LPS challenge assessed after 24 hrs.
The subject of experiment [8] is N9. Description: Antiinflammatory activity against mouse N9 cells assessed as inhibition of LPS/IFN-gamma-induced TNFalpha generation treated 1 hr before LPS challenge assessed after 24 hrs. The class given is functional, cell-based. In a few lines:
(§3)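 TNF-α release assay. Cells were pretreated with compound at 37 °C for 1 h and then stimulated for 24 h. N9 microglia were in Iscove's medium with 2% heat-inactivated FCS at 8×10^4 cells/well and were stimulated with LPS 10 μg/mL. RAW 264.7 cells were in DMEM with 5% FCS at 2×10^5 cells/well and were stimulated with LPS 1 μg/mL. Medium was stored at -70 °C until assay.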

A short description of experiment [9]: Antiinflammatory activity against mouse […] cells assessed as inhibition of LPS-induced nitrite accumulation at 3 uM treated 1 hr before LPS challenge assessed after 24 hrs. The class given is functional. The gist of the method:
as §1

Experiment [10] is described as follows: Antiinflammatory activity against mouse […] cells assessed as inhibition of LPS-induced nitrite accumulation at 30 uM treated 1 hr before LPS challenge assessed after 24 hrs. The format is functional. In a few lines:
as §1

The nature of experiment [11]: Antiinflammatory activity against mouse […] cells assessed as inhibition of LPS-induced nitrite accumulation at 10 uM treated 1 hr before LPS challenge assessed after 24 hrs. The format is functional. In a few lines: as §1
Another experiment is filed under the species Mus musculus. Description: Antiinflammatory activity against mouse […] cells assessed as inhibition of LPS-induced TNFalpha generation treated 1 hr before LPS challenge assessed after 24 hrs. The class given is functional, cell-based. In a few lines: as §3

Active and inactive are the calls of the source. No cut-off for these calls is given here.

As a reminder, the IC50 is the concentration at which inhibition is half-maximal. Usually inhibition stands for the change of the read-out against control, counted positive when it falls.

Consider `COC(=O)[C@@H](N)CCCNC(=N)N[N+](=O)[O-]` [L-NAME], for which the 50% inhibitory concentration (IC50) with N9 [1] amounted to 630 µM; in experiment [2], 510 µM. In [3], the inhibition at 1000 µM stood at 6.6%. Further, the inhibition at 100 µM in [4] turned out to be 16.8%. In [5], the inhibition at 300 µM was 15.6%.

For `COc1cc2c(O[C@@H]3OC[C@](O)(CO[C@@H]4OC[C@@H](O)[C@H](O)[C@H]4O)[C@H]3O[C@@H]3OC[C@H](O)[C@H](O)[C@H]3O)c3c(c(-c4ccc5c(c4)OCO5)c2cc1OC)C(=O)OC3` [CILIATOSIDE A], the IC50 in experiment [2] stood at 27.1 µM. The values for the inhibition at 30 µM (in the experiment with N9 [6]; in experiment [10]) were 37.9% and 11.9%, respectively. Besides, the inhibition at 10 µM in the experiment on N9 [7] came to 46.7%; in [11], 18.7%. Further, the outcome in the experiment on N9 [8] and in the experiment filed under Mus musculus was inactive. For the same compound, the inhibition at 3 µM in [9] stood at 22%.

As for `COc1cc2c(O[C@@H]3OC[C@](O)(CO[C@@H]4OC[C@@H](O)[C@H](O)[C@H]4O)[C@H]3O[C@@H]3OC[C@H](O)[C@H](O[C@@H]4OC[C@](O)(CO)[C@H]4O)[C@H]3O)c3c(c(-c4ccc5c(c4)OCO5)c2cc1OC)C(=O)OC3` [CILIATOSIDE B], the IC50 in experiment [2] is 29.4 µM. Moreover, the inhibition at 30 µM is 36.5% with N9 [6] and 12.4% in [10]. Besides, the inhibition at 10 µM in the experiment with N9 [7] was determined as 42.8%; in experiment [11], 20.5%. In addition, the outcome in the experiment on N9 [8] and in the experiment listed under Mus musculus was inactive. The inhibition at 3 µM in [9] worked out at 20.7%.

The record behind these values is ChEMBL document CHEMBL1155633, “New lignan glycosides with potent antiinflammatory effect, isolated from Justicia ciliata” (J Nat Prod, 2000).
